Screening results deposited in PubChem by several laboratories.
Hck-Nef inh: human Hck-Nef kinase inhibition. hit rate 0.68% among 220,000. Recombinant Hck-YEEI plus Nef, Z-Lyte FRET kinase assay. P08631. inhibition, % at 20 µM. AID 463187;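 active = Hck-Nef kinase inhibition above about 50%, limit read from the data; inactive = inhibition below that limit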;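 note: 0% = DMSO with Hck plus Nef and 100% = Hck alone without Nef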
Target sequence (P08631 whole entry, looked up): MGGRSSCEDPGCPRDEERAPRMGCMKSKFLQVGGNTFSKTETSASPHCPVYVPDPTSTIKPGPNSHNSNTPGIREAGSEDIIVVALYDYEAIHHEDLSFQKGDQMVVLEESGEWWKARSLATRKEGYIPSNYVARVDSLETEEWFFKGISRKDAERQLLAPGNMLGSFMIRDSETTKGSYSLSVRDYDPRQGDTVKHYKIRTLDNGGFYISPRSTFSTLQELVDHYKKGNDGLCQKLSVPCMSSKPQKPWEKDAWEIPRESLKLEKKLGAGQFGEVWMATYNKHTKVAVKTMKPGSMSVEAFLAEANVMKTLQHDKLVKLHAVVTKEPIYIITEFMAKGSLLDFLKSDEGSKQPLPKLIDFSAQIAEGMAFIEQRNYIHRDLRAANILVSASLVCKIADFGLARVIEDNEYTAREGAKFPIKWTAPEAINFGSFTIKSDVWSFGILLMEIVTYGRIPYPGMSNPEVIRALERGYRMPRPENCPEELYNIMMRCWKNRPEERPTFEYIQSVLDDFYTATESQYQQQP
RanGTP-Imp inh: disruptors of Ran-importin-beta complex formation – biochemical, FRET, CFP-Ran, YFP-importin-beta, homogeneous, primary screen | AID 2216 | hit rate 1.1% among 300,000 | cell-free CFP-Ran/YFP-importin-beta FRET ratio | inhibition, % (test concentration not listed);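 active = more than half of the replicate wells show a fall in the fluorescence ratio signal beyond about 16%, limit read from the data, passing the limit was not always enough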;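 note: 0% = DMSO wells and 100% = Ran loaded with GDP instead of GTP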
Runt-CBFb FRET: Runt domain-CBFb interaction inhibition. Q01196+Q13951. hit rate 0.46% among 220,000. Cerulean-Runt/Venus-CBFb FRET ratio 530/480, 1 h. AID 1496. inhibition, % at 20 µM;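 active = inhibition over about 50% at 20 µM in the single-dose screen, limit read from the data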;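 note: 0% = DMSO wells and 100% = excess unlabeled CBFb competitor control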
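Assay system: Cerulean-Runt domain / Medium: Tris 50 mM pH 7.5, KCl, K2SO4, 0.01% BSA / Timing: protein complex preformed 1 h, compound exposure 1 h, room temperature, dark / Measured by: FRET, excitation 422 nm, emission at 530 and 480 nm / Evaluation: loss of energy transfer signal / Control set: 5 µM unlabeled CBFb as full-inhibition high control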
Runt-SMMHC FRET: blocks binding of human RUNX1 Runt domain to CBFb-SMMHC. Q01196+Q13951. Cerulean-Runt/Venus-CBFb-SMMHC FRET ratio 530/480, 1 h. inhibition, % at 20 µM. hit rate 0.74% among 220,000;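 active = mean inhibition across duplicate retests at 20 µM reaching about 50%, limit read from the data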;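 note: 0% = DMSO wells and 100% = wells with excess untagged CBFb-SMMHC; inhibitors lower the FRET ratio by blocking Runt binding to CBFb-SMMHC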
* marks the source's active call; other numbers are inactive results. Hits are enriched below; roughly 1.7% of the tested compounds scored in any of these assays.

What do the screens show for `COc1ccc2cc(C(=O)NCc3ccco3)c(=O)oc2c1`?
Hck-Nef inh: 4; RanGTP-Imp inh: inconclusive; Runt-CBFb FRET: 35; Runt-SMMHC FRET: 77*

Results for CN=c1scc(-c2ccccc2F)n1/N=C/c1ccc[nH]1 ?
Hck-Nef inh: 28; RanGTP-Imp inh: -1; Runt-CBFb FRET: 3; Runt-SMMHC FRET: -19

Results for COc1cc(C(=O)NCCNc2nc3ccc(C)cc3cc2C#N)cc(OC)c1OC ?
RanGTP-Imp inh: 81*

What do the screens show for `CC(=O)Nc1ccc(N/C=C(\C=O)c2nc3ccccc3o2)cc1`?
Hck-Nef inh: 0; RanGTP-Imp inh: 4; Runt-CBFb FRET: 11; Runt-SMMHC FRET: 29

Results for O=C(c1ccc2oc(Cc3ccc(Cl)cc3)nc2c1)N1CC[C@H](O)C1 ?
RanGTP-Imp inh: -2

Results for Cc1cccc2cc(C#N)c(NCCNC(=O)NC3CCCCC3)nc12 ?
Hck-Nef inh: 9; RanGTP-Imp inh: 3; Runt-CBFb FRET: 55*; Runt-SMMHC FRET: 75*

How did CC(=O)N1CCc2[nH]c3ccccc3c2C1 do in these assays?
Hck-Nef inh: -3; RanGTP-Imp inh: 38*; Runt-CBFb FRET: -11; Runt-SMMHC FRET: -19

Results for O=C(N=C1SC2CS(=O)(=O)CC2N1c1ccccc1)C1CCCCC1 (centres undefined) ?
RanGTP-Imp inh: 1

How did COc1ccc2nc3c(cc2c1)c(NC(=O)CC(C)C)nn3CC(C)C do in these assays?
RanGTP-Imp inh: 74*

How did CCN1C=C(Cc2ccccc2C)C2=C(C1)C(c1ccccc1C)C(C#N)=C(N)O2 (centres undefined) do in these assays?
Hck-Nef inh: 7; RanGTP-Imp inh: 10; Runt-CBFb FRET: 1; Runt-SMMHC FRET: 0

How did O=c1cc(N2CCc3ccccc32)[nH]c(=O)n1-c1ccccc1 do in these assays?
Hck-Nef inh: 0; RanGTP-Imp inh: 8; Runt-CBFb FRET: 2; Runt-SMMHC FRET: 4

What do the screens show for `CNc1nc(-c2ccccc2)[n+](-c2ccc(C)cc2)s1`?
Hck-Nef inh: -3; RanGTP-Imp inh: -1; Runt-CBFb FRET: 10; Runt-SMMHC FRET: 56*

How did COc1cccc(/C=N/NC(=O)c2ccc3nc[nH]c3c2)c1O do in these assays?
Hck-Nef inh: -11; RanGTP-Imp inh: 6; Runt-CBFb FRET: 4; Runt-SMMHC FRET: 6

Results for c1coc(-c2nc3nc4ccccc4nc3n2CC2CCCO2)c1 (centres undefined) ?
Hck-Nef inh: 159*; RanGTP-Imp inh: 11; Runt-CBFb FRET: 12; Runt-SMMHC FRET: 26

How did Cc1c(C(=O)N2CCOCC2)c(S(=O)(=O)Nc2ccccc2F)c(C)n1C do in these assays?
RanGTP-Imp inh: -1

Results for O=c1ccc(-c2ccc(S(=O)(=O)Nc3ccccc3Cl)o2)n[nH]1 ?
RanGTP-Imp inh: 3

How did N=c1c(C(=O)NC2CCCCC2)cc2c(=O)n3ccccc3nc2n1Cc1ccccc1 do in these assays?
RanGTP-Imp inh: 180*

What do the screens show for `N#Cc1cc2c(=O)n3ccccc3nc2n(Cc2cccnc2)c1=N`?
Hck-Nef inh: 2

What do the screens show for `Nc1nonc1-n1nnc(C(=O)N/N=C/c2cc(Cl)ccc2O)c1CN1CCCCCC1`?
RanGTP-Imp inh: -5

How did Cc1cccn2c(=O)c3cc(C(=O)NC(C)C)c(=N)n(Cc4ccncc4)c3nc12 do in these assays?
Hck-Nef inh: 130*; RanGTP-Imp inh: active; Runt-CBFb FRET: 18; Runt-SMMHC FRET: 62*

What do the screens show for `C=CCn1c(-c2cccs2)nc2ccccc21`?
Hck-Nef inh: 2; Runt-CBFb FRET: 1; Runt-SMMHC FRET: 2

What do the screens show for `CC1CC1c1ccc(/C=C(\C#N)C(=O)Nc2cc(Cl)ccc2Cl)o1` (centres undefined)?
Hck-Nef inh: 0; RanGTP-Imp inh: 24*; Runt-CBFb FRET: -18; Runt-SMMHC FRET: -37

What do the screens show for `COc1ccc(C2C3=C(CC(C)(C)CC3=O)Nc3n[nH]c(C)c32)cc1` (centres undefined)?
Hck-Nef inh: -7; RanGTP-Imp inh: 6; Runt-CBFb FRET: -1; Runt-SMMHC FRET: 0

How did Cc1cc(OC(=O)c2c(C)cc(OC(=O)c3c(C)cc(O)cc3O)cc2O)cc(O)c1C(=O)O do in these assays?
RanGTP-Imp inh: 0

How did CC1CCc2c(sc3ncn4c(SCC(=O)NCc5ccco5)nnc4c23)C1 (centres undefined) do in these assays?
Hck-Nef inh: -1; RanGTP-Imp inh: 0; Runt-CBFb FRET: -3; Runt-SMMHC FRET: -1

How did CCN(CC)CCCNc1cc(C(F)(F)F)c(C#N)c2nc3ccccc3n12 do in these assays?
RanGTP-Imp inh: 117*

Results for Cc1c(Cc2ccccc2)c(=O)oc2c(CN(C)C)c(O)c(Cl)cc12 ?
Hck-Nef inh: 116*; RanGTP-Imp inh: 71*; Runt-CBFb FRET: 126*; Runt-SMMHC FRET: 90*

What do the screens show for `Cc1cccn2c(=O)c(C=Nc3ccccc3)c(NCc3ccco3)nc12`?
Hck-Nef inh: 6; RanGTP-Imp inh: 7; Runt-CBFb FRET: 3; Runt-SMMHC FRET: 8

Results for COc1ccc(-n2c(N)c(C(=O)NCC3CCCO3)c3nc4ccccc4nc32)c(OC)c1 (centres undefined) ?
Hck-Nef inh: 75*; RanGTP-Imp inh: 52*; Runt-CBFb FRET: 44; Runt-SMMHC FRET: 106*

How did O=C(/C=C/c1cc[n+](CC(=O)c2ccc3cccc4c3c2CC4)cc1)c1ccc2cccc3c2c1CC3 do in these assays?
Hck-Nef inh: 69*; RanGTP-Imp inh: 1; Runt-CBFb FRET: 4; Runt-SMMHC FRET: 15

What do the screens show for `CCOC(=O)c1c(-c2ccccc2)oc2cc(CN(C)C)c(O)c(CN(C)C)c12`?
Hck-Nef inh: -1; RanGTP-Imp inh: 0

What do the screens show for `CCn1c(/C=C/c2c[nH]c3ccccc23)nc2ccccc2c1=O`?
Hck-Nef inh: 9; RanGTP-Imp inh: 12; Runt-CBFb FRET: -3; Runt-SMMHC FRET: 0

What do the screens show for `COc1ccc([N+](=O)[O-])cc1NC(=O)c1ccc(Br)s1`?
Hck-Nef inh: 79*; RanGTP-Imp inh: 0; Runt-CBFb FRET: 2; Runt-SMMHC FRET: 5

What do the screens show for `CN1CCc2c(sc3c2C(=O)NC(c2ccccn2)N3)C1` (centres undefined)?
Hck-Nef inh: 7; RanGTP-Imp inh: 133*; Runt-CBFb FRET: 99*; Runt-SMMHC FRET: 65*

How did CN1/C(=C\C=C(/C#N)C(=O)Nc2ccccc2F)C(C)(C)c2ccccc21 do in these assays?
Hck-Nef inh: 2; RanGTP-Imp inh: 122*; Runt-CBFb FRET: -1; Runt-SMMHC FRET: 58*

How did O=C(Nc1cccc(CNCCc2c[nH]c3ccccc23)c1)c1ccccc1Cl do in these assays?
RanGTP-Imp inh: -2

Results for Cc1ccc(CNC(=O)c2ccc3c(=O)[nH]c4c(C(=O)NCC5CCCO5)sc(=S)n4c3c2)cc1 (centres undefined) ?
Hck-Nef inh: 57*; RanGTP-Imp inh: 3; Runt-SMMHC FRET: -26

How did Cc1[nH]c2ccccc2c1/C=C/c1nc2ccccc2c(=O)n1-c1ccc([N+](=O)[O-])cc1 do in these assays?
Hck-Nef inh: 7; RanGTP-Imp inh: 38*; Runt-CBFb FRET: -41; Runt-SMMHC FRET: -128

How did CCOC(=O)C1=CN(Cc2ccc(OC)cc2)C=C(C(=O)OCC)C1c1cccs1 do in these assays?
Hck-Nef inh: 58*; RanGTP-Imp inh: 3; Runt-CBFb FRET: 9; Runt-SMMHC FRET: 26

Results for CCOC(=O)c1ccc(NC(=O)CSc2nnnn2CCCO)cc1 ?
Hck-Nef inh: 2; RanGTP-Imp inh: 4; Runt-CBFb FRET: 0; Runt-SMMHC FRET: -5

Results for CSc1ccc(/C=C(\C(=O)O)c2ccc(S(=O)(=O)N3CCCCC3)s2)cc1 ?
Hck-Nef inh: 2; RanGTP-Imp inh: 45*; Runt-CBFb FRET: 9; Runt-SMMHC FRET: 26

How did Cc1nn(-c2ccc(Cl)cc2)c(=O)c2ccccc12 do in these assays?
Hck-Nef inh: 10; RanGTP-Imp inh: -2; Runt-CBFb FRET: 2; Runt-SMMHC FRET: 5
